How the values were obtained:
[1] = tested on: HBV DNA replication; test: Inhibition of HBV DNA replication in HepG 2.2.15 cells; format: cell-based; conditions: Hepatitis B virus, HepG2.2.15, read-out: DNA replication IC50
[2] = Cytotoxicity; format: cell-based; conditions: human, HepG 2.2.15 cells
[3] = tested on: HBsAg (hepatitis B surface antigen) secretion; test: Inhibition of HBsAg secretion in HepG 2.2.15 cells; format: cell-based; conditions: Hepatitis B virus, HepG2.2.15, read-out: HBsAg IC50
[4] = tested on: Kunming mice; test: Acute toxicity in mice, single oral dose, 14 days observation; format: in vivo; conditions: for No. of dead, 1–7 day / No. of dead, 8–14 day / Total death / mortality: 10 mice; for Body weight, 0 day: group average
Method in brief: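 Male and female Kunming mice (21 ± 2 g) were randomised into 4 groups of 10 (5 male + 5 female). Each group received one oral dose of test compound at 0, 50, 250 or 1250 mg/kg; the 0 group got the same volume of physiological saline. Mice had free food and water at 25 ± 1 °C on a 12-h light/dark cycle. Survival and body weight were recorded up to 14 days.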

| Compound | IC50 [1] | CC50 [2] | IC50 [3] | No. of dead, 1–7 day ([4]; 50 mg/kg oral) | No. of dead, 8–14 day ([4]; 50 mg/kg oral) | Total death ([4]; 50 mg/kg oral) | mortality ([4]; 50 mg/kg oral) | Body weight, 0 day ([4]; 50 mg/kg oral) | No. of dead, 1–7 day ([4]; 250 mg/kg oral) | No. of dead, 8–14 day ([4]; 250 mg/kg oral) | Total death ([4]; 250 mg/kg oral) | mortality ([4]; 250 mg/kg oral) | Body weight, 0 day ([4]; 250 mg/kg oral) | No. of dead, 1–7 day ([4]; 1250 mg/kg oral) | No. of dead, 8–14 day ([4]; 1250 mg/kg oral) | Total death ([4]; 1250 mg/kg oral) | mortality ([4]; 1250 mg/kg oral) | Body weight, 0 day ([4]; 1250 mg/kg oral) | survival and abnormality of mice up to 14 days post administration ([4]; single oral dose at 50, 250 and 1250 mg/kg, Kunming mice of both genders) |
| --- | --- | --- | --- | --- | --- | --- | --- | --- | --- | --- | --- | --- | --- | --- | --- | --- | --- | --- | --- |
| CC(=O)[C@]1(O)CC[C@@]2(O)[C@]1(C)[C@H](OC(=O)/C=C(\C)C(C)C)C[C@@H]1[C@@]3(C)CC[C@H](O)CC3=CC[C@]12O [Compound 1, caudatin] | 40.6 µM | 245 µM | 143 µM | – | – | – | – | – | – | – | – | – | – | – | – | – | – | – | – |
| COc1cc(/C=C/C(=O)O[C@H]2CC[C@@]3(C)C(=CC[C@]4(O)[C@@H]3C[C@@H](OC(=O)/C=C(\C)C(C)C)[C@@]3(C)[C@]4(O)CC[C@@]3(O)C(C)=O)C2)cc(OC)c1OC [Compound 18, 3-O-(3,4,5-Trimethoxy)cinnamoyl caudatin] | – | – | – | 0 | 0 | 0/0 | 0/0 | 22.4 g | 0 | 0 | 0/0 | 0/0 | 22.3 g | 0 | 0 | 0/0 | 0/0 | 22.6 g | no dies and abnormality were observed |
